Source: ChEMBL document CHEMBL3351225, “Design, synthesis, and structure-activity and structure-pharmacokinetic relationship studies of novel [6,6,5] tricyclic fused oxazolidinones leading to the discovery of a potent, selective, and orally bioavailable FXa inhibitor” (J Med Chem, 2014)

Legend:
[1] = AUC (0 to infinity) in Sprague-Dawley rat at 10 mg/kg, po; format: ADME, organism-based; design: time infinity, dose 10 mg/kg, route oral; conditions: plasma
How it was run: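 Male Sprague-Dawley rats, 200−220 g, four per group. Vehicle was 5% DMSO + 5% Tween-80 in 90% saline. The reference drug was given in 10% DMSO + 10% Tween-80 + 80% PEG400 (40% solution in saline). Serial retrobulbar vein samples were quantified by LC-MS. Parameters came from noncompartmental analysis of mean plasma concentrations.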

[2] = test system: Rattus norvegicus; experiment: Toxicity in rat assessed as induction of body weight changes at 100 mg/kg, po dosed once daily for 2 weeks; format: organism-based; design: dose 100 mg/kg, route oral; conditions: in vivo, 336 h
How it was run: (§1)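 Subacute toxicity in rats: oral dosing once daily for 2 weeks at 50 mg/kg (medium) or 100 mg/kg (high). Behavior, body weight, food intake, organ coefficients and survival rate were monitored.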

[3] = test system: Rattus norvegicus; experiment: Toxicity in rat assessed as induction of behavioral changes at 50 mg/kg, po dosed once daily for 2 weeks; format: organism-based; design: dose 50 mg/kg, route oral; conditions: in vivo, 336 h; how it was run: as §1
[4] = test system: Plasma; experiment: Anticoagulant activity in citrated rabbit plasma assessed as activated partial thromboplastin time preincubated for 10 mins at 37 degC by coagulometry; format: functional, Oryctolagus cuniculus
How it was run: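 Test compound or DMSO added to citrated rabbit plasma (3.8% sodium citrate, 10:90 v/v) and preincubated 10 min at 37 °C. PT and aPTT clotting times measured on a coagulometer with commercial kits. Activity expressed as the concentration needed to double plasma clotting time (CT2, μM).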

[5] = Elimination half life in Beagle dog at 0.5 mg/kg, iv; format: ADME, organism-based, Canis lupus familiaris; design: dose 0.5 mg/kg, route intravenous; conditions: in vivo
How it was run: (§2)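 Male dogs, three per group. Dosed orally at 1 mg/kg or by intravenous infusion at 0.5 mg/kg. Vehicle was 5% DMSO + 5% Tween-80 in 90% saline, or 10% DMSO + 10% Tween-80 + 80% PEG400 for the reference drug. Foreleg blood samples were quantified by LC-MS. Parameters came from noncompartmental analysis of mean plasma concentrations.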

[6] = molecular target: Trypsin (Homo sapiens, UniProt P07477+P07478+P35030); experiment: Inhibition of human trypsin using N-Z-D-Arg-Gly-Arg-pNA, S-2765 chromogenic substrate; format: protein assay
How it was run: (§3)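 Human enzyme and inhibitor were premixed and preincubated, then the chromogenic substrate was added. Substrate levels: 300 μM S-2765 (FXa, trypsin); 200 μM S-2366 (FIIa); 2 mM S-2366 (FVIIa, FXIa). pNA release was monitored continuously at 405 nm for 20 min at 37 °C. IC50 was obtained by nonlinear regression.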

[7] = molecular target: Cytochrome P450 2C19 (Homo sapiens, UniProt P33261); experiment: Inhibition of CYP2C19 (unknown origin); format: ADME
[8] = molecular target: Coagulation factor XI (Homo sapiens, UniProt P03951); experiment: Inhibition of human factor 11a using S-2366 chromogenic substrate; how it was run: as §3
[9] = test system: Rattus norvegicus; experiment: Toxicity in rat assessed as induction of organ coefficients changes at 100 mg/kg, po dosed once daily for 2 weeks; format: organism-based; design: dose 100 mg/kg, route oral; conditions: in vivo, 336 h; how it was run: as §1
[10] = molecular target: Coagulation factor X (Homo sapiens, UniProt P00742); experiment: Inhibition of human factor 10a using N-Z-D-Arg-Gly-Arg-pNA, S-2765 chromogenic substrate
[11] = Volume of distribution at steady state in Beagle dog at 0.5 mg/kg, iv; format: ADME, organism-based, Canis lupus familiaris; design: dose 0.5 mg/kg, route intravenous; conditions: in vivo, read-out: Vdss; how it was run: as §2
[12] = molecular target: T1, Cytochrome P450 1A2 (Homo sapiens, UniProt P05177); experiment: Inhibition of CYP1A2 (unknown origin); format: ADME
T1 sequence (P05177 whole entry): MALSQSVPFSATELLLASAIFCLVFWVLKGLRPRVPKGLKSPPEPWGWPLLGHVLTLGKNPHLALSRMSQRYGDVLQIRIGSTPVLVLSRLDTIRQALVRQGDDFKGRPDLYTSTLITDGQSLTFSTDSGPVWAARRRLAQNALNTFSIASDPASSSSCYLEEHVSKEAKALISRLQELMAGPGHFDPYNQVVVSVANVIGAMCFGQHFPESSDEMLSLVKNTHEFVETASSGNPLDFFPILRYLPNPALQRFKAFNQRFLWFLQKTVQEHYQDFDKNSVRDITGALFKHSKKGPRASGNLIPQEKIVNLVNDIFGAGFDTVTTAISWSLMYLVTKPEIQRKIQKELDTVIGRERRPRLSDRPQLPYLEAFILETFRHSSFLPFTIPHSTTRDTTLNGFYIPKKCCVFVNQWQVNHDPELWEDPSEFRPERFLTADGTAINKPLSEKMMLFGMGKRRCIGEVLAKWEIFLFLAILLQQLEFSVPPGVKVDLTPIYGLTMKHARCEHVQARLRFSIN

[13] = molecular target: Prothrombin (Homo sapiens, UniProt P00734); experiment: Inhibition of human factor 2a using L-pyro-Glu-Pro-ArgpNA, S-2366 chromogenic substrate; how it was run: as §3
[14] = test system: Rattus norvegicus; experiment: Toxicity in rat assessed as induction of organ coefficients changes at 50 mg/kg, po dosed once daily for 2 weeks; format: organism-based; design: dose 50 mg/kg, route oral; conditions: in vivo, 336 h; how it was run: as §1
[15] = test system: Rattus norvegicus; experiment: Toxicity in rat assessed as survival rate changes at 50 mg/kg, po dosed once daily for 2 weeks; format: organism-based; design: dose 50 mg/kg, route oral; conditions: in vivo, 336 h; how it was run: as §1
[16] = molecular target: Coagulation factor IX (Homo sapiens, UniProt P00740); experiment: Inhibition of human factor 9a using CH3SO2-(D)CHG Gly-Arg-pNA, Biophen-CS51 chromogenic substrate
Chain of Coagulation factor IX (P00740 47-191 limits assumed): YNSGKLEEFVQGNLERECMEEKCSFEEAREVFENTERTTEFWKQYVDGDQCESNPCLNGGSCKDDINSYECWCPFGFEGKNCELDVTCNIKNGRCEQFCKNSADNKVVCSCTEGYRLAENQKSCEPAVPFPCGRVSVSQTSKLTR
Chain of Coagulation factor IX (P00740 227-461 limits assumed): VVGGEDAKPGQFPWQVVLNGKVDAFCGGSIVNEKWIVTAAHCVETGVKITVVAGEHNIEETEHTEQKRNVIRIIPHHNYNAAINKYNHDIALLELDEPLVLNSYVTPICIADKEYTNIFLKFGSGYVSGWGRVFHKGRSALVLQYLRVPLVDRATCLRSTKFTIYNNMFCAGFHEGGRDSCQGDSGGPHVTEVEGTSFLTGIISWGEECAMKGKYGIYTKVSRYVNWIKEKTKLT

Chain of Coagulation factor X (P00742 41-179 limits assumed): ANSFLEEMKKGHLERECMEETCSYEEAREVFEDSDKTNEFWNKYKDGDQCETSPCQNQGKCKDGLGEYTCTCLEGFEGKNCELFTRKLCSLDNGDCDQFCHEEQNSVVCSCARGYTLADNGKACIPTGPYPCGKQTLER
Chain of Coagulation factor X (P00742 235-488 limits assumed): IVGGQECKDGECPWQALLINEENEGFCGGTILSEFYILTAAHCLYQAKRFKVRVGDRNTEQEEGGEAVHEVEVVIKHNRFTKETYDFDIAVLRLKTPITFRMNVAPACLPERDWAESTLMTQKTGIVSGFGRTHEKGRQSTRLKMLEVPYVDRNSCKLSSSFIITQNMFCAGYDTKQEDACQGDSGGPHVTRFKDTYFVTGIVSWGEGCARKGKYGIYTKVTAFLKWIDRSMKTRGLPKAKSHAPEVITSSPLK
Chain of Cytochrome P450 2C19 (P33261 whole entry): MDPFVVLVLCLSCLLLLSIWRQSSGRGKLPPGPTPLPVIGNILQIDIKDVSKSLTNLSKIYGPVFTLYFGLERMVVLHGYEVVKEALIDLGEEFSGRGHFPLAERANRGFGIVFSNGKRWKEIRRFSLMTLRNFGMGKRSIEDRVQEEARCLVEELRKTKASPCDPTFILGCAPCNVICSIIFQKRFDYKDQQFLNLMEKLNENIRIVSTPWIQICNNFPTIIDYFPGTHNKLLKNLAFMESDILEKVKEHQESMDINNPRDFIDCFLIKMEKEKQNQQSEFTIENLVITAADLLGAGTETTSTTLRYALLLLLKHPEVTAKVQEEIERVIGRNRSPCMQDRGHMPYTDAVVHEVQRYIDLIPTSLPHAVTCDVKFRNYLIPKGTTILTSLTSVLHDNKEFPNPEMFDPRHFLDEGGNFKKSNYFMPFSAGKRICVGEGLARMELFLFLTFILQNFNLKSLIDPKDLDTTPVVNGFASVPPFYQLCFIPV
Chain of Coagulation factor XI (P03951 19-387 limits assumed): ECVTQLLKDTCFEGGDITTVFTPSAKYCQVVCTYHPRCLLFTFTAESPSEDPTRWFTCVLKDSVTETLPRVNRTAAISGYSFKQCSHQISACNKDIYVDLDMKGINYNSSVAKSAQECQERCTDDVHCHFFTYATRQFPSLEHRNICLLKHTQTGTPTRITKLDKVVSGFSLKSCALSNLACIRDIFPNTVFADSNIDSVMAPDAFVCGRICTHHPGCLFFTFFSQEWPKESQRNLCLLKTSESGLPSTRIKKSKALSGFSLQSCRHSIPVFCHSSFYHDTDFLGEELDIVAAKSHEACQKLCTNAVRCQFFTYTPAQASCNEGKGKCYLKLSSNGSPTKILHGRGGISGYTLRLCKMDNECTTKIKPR
Chain of Coagulation factor XI (P03951 388-625 limits assumed): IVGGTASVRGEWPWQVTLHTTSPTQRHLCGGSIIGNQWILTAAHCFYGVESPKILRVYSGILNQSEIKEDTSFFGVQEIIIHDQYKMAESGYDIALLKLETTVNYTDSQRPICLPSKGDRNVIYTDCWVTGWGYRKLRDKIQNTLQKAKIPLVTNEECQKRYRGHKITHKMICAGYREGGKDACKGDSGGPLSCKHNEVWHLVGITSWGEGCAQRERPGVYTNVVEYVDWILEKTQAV

In the case of `O=C(NC[C@@H]1OC(=O)N2c3ccc(N4CCOCC4=O)cc3OC[C@@H]12)c1ccc(Cl)s1`, the AUC(0-inf) [1] is reported as 33000 ng·h/mL, the Activity [2] is reported as “Non-toxic” and the Activity [3] is reported as “Non-toxic”. The 2aPTT [4] was 0.14 µM, the half-life [5] was 3.1 h and the IC50 [6] was greater than 100 µM. For the same molecule, the IC50 [7] was greater than 200 µM, the IC50 [8] was greater than 100 µM and the Activity [9] was “Non-toxic”. It also gave an IC50 [10] of 0.00341 µM, a Vd [11] of 1.7 L/kg and an IC50 [12] greater than 200 µM. The IC50 [13] was greater than 100 µM, the Activity [14] was “Non-toxic” and the Activity [15] was “Non-toxic”. It also gave an IC50 [16] greater than 100 µM.
